pKd, pKi: −log10 of the molar value. Calls of active or inactive are those of the source. No cut-off for these calls is given here.
What was measured:
[1] = Partition coefficient, log D at pH 7.4 by shake-flask method; type: physicochemical; conditions: octanol/water
How it was run: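 Shake-flask partitioning between water-saturated n-octanol and PBS pH 7.4. Peptide (0.4 mg) was reconstituted in 1 mL PBS, or in octanol if poorly water-soluble. Octanol peptide was taken as total minus aqueous, and logD = log([octanol]/[aqueous]). Four independent preparations per analogue.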

[2] = Metabolic stability in rat serum assessed as half life at pH 7.5; type: ADME, cell-free
How it was run: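 Peptide (final 20 µM) was incubated in 25% rat serum with 0.1 M Tris-HCl pH 7.5 at 37 °C, serum pre-warmed 10 min. Aliquots taken up to 8 h were quenched with 15% TCA in 40% isopropanol, held 15 min at -20 °C and centrifuged. Intact peptide was measured by reversed-phase HPLC peak area, and half-life was calculated from the disappearance.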

Galanin receptor type 1 = target: T1, Galanin receptor type 1 (Homo sapiens, UniProt P47211); experiment: Displacement of europium-labeled galanin from human GalR1 expressed in HEK293 EBNA cells; type: cell-based
T1 sequence (P47211 whole entry): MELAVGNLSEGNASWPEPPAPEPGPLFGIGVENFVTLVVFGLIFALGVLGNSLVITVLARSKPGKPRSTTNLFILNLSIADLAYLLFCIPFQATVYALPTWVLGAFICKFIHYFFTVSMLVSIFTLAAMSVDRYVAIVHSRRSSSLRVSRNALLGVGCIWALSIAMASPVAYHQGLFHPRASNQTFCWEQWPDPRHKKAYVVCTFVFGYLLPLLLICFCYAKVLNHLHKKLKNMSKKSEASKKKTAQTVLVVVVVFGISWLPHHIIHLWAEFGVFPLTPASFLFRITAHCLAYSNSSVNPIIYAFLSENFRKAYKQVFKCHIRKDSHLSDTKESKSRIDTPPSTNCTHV

Galanin receptor type 2 [3] = target: T2, Galanin receptor type 2 (Homo sapiens, UniProt O43603); experiment: Displacement of europium-labeled galanin from human GalR2 expressed in CHO-K1 cells; type: cell-based
T2 sequence (O43603 whole entry): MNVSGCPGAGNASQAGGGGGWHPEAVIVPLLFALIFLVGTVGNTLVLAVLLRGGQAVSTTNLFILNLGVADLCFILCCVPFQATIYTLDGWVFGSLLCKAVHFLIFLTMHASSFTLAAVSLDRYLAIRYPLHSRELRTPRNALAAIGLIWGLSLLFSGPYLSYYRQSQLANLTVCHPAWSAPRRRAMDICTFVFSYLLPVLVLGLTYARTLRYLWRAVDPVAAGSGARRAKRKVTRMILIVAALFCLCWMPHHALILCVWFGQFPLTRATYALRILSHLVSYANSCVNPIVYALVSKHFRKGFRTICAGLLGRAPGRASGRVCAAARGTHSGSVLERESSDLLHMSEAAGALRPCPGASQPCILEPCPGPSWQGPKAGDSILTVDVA

Mus musculus [4] = experiment: Anticonvulsant activity in CF1 mouse assessed as inhibition of 6 Hz corneal stimulation-induced limbic seizures at 4 mg/kg, ip administered 15 mins before 6 Hz corneal stimulation; type: functional, organism-based; set-up: dose 4 mg/kg; conditions: Limbic system
How it was run: (§1)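 Each analogue given ip at 4 mg/kg to five groups of CF-1 mice (n = 4 per group), one group per time point. Seizure challenge was 6 Hz corneal stimulation (32 mA for 3 s, corneal electrodes) at 15, 30, 60, 120 or 240 min after dosing. A mouse without a limbic seizure (jaw chomping, vibrissae twitching, forelimb clonus, Straub tail) was counted as protected.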

Mus musculus [5] = experiment: Anticonvulsant activity in CF1 mouse assessed as inhibition of 6 Hz corneal stimulation-induced limbic seizures at 4 mg/kg, ip administered 120 mins before 6 Hz corneal stimulation; type: functional, organism-based; set-up: dose 4 mg/kg; conditions: Limbic system; how it was run: as §1
Mus musculus [6] = experiment: Anticonvulsant activity in CF1 mouse assessed as inhibition of 6 Hz corneal stimulation-induced limbic seizures at 4 mg/kg, ip administered 240 mins before 6 Hz corneal stimulation; type: functional, organism-based; set-up: dose 4 mg/kg; conditions: Limbic system; how it was run: as §1
Mus musculus [7] = experiment: Anticonvulsant activity in CF1 mouse assessed as inhibition of 6 Hz corneal stimulation-induced limbic seizures at 4 mg/kg, ip administered 30 mins before 6 Hz corneal stimulation; type: functional, organism-based; set-up: dose 4 mg/kg; conditions: Limbic system; how it was run: as §1
Mus musculus [8] = experiment: Anticonvulsant activity in CF1 mouse assessed as inhibition of 6 Hz corneal stimulation-induced limbic seizures at 4 mg/kg, ip administered 60 mins before 6 Hz corneal stimulation; type: functional, organism-based; set-up: dose 4 mg/kg; conditions: Limbic system; how it was run: as §1
Galanin receptor type 2 [9] = target: T2, Galanin receptor type 2; experiment: Binding affinity to human GalR2
Galanin receptor type 3 = target: T3, Galanin receptor type 3 (Homo sapiens, UniProt O60755); experiment: Binding affinity to human GalR3
T3 sequence (O60755 whole entry): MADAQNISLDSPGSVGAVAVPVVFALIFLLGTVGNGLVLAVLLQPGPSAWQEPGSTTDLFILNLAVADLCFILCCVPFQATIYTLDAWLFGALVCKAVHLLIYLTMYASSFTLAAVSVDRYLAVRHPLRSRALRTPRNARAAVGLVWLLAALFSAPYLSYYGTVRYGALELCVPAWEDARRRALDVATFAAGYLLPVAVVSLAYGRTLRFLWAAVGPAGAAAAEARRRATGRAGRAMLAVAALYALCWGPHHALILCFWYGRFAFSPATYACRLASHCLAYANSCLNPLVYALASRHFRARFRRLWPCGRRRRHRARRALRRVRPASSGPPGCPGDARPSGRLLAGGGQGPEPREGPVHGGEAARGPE

Mus musculus [10] = experiment: Anticonvulsant activity in ip dosed CF1 mouse assessed as inhibition of 6 Hz corneal stimulation-induced limbic seizures; type: functional; conditions: CF1, Limbic system
[11] = Toxicity in CF1 mouse assessed as motor function by rotarod test; type: organism-based; conditions: in vivo
Mus musculus [12] = experiment: Anticonvulsant activity in intracerebroventricularly dosed pharmacoresistant epilepsy CF1 mouse model; type: functional
How it was run: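 Intracerebroventricular injection in mice, followed by the 6 Hz seizure model (32 mA). ED50 was determined in nmole with 95% CI.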

| Compound | logD [1] | half-life [2] [h] | pKd (Galanin receptor type 2 [9]) | pKd (Galanin receptor type 3) | pKi (Galanin receptor type 1) | pKi (Galanin receptor type 2 [3]) | Activity (Mus musculus [4]) | Activity (Mus musculus [5]) | Activity (Mus musculus [6]) | Activity (Mus musculus [7]) | Activity (Mus musculus [8]) | ED50 (Mus musculus [10]) [mg/kg] | TD50 [11] [mg/kg] | ED50 (Mus musculus [12]) [nmol] |
| --- | --- | --- | --- | --- | --- | --- | --- | --- | --- | --- | --- | --- | --- | --- |
| CCCCCCCCCCCCCCCC(=O)NCCCC[C@H](NC(=O)[C@H](CCCCN)NC(=O)[C@H](CCCCN)NC(=O)[C@H](CC(C)C)NC(=O)[C@H](CC(C)C)NC(=O)[C@H](Cc1ccc(O)cc1)NC(=O)CNC(=O)[C@H](C)NC(=O)[C@H](CO)NC(=O)[C@H](CC(N)=O)NC(=O)[C@H](CC(C)C)NC(=O)[C@@H](NC(=O)[C@H](Cc1c[nH]c2ccccc12)NC(=O)CNC)[C@@H](C)O)C(=O)N[C@@H](CCCCN)C(N)=O | – | > 10 | – | – | 6.51 | 5.88 | – | – | inactive | Active | Active | – | – | – |
| CSCC[C@H](NC(=O)[C@H](CC(C)C)NC(=O)CNC(=O)[C@H](Cc1ccccc1)NC(=O)[C@H](Cc1ccccc1)NC(=O)[C@H](CCC(N)=O)NC(=O)[C@H](CCC(N)=O)NC(=O)[C@@H]1CCCN1C(=O)CNC(=O)[C@H](CC(C)C)NC(=O)[C@H](CC(C)C)NC(=O)[C@H](Cc1ccc(O)cc1)NC(=O)CNC(=O)[C@H](C)NC(=O)[C@H](CO)NC(=O)[C@H](CC(N)=O)NC(=O)[C@H](CC(C)C)NC(=O)[C@@H](NC(=O)[C@H](Cc1c[nH]c2ccccc12)NC(=O)CN)[C@@H](C)O)C(N)=O [GALANTIDE] | – | – | 9.00 | 7.40 | – | – | – | – | – | – | – | – | – | – |
| H-GWTLNSAGYLLGPHAVGNHRSFSDKNGLT-OH | – | – | 8.64 | 7.16 | – | – | – | – | – | – | – | – | – | – |
| CCCCCCCCCCCCCCCC(=O)NCCCC[C@H](NC(=O)[C@H](CCCCN)NC(=O)[C@H](CCCCN)NC(=O)[C@@H]1CCCN1C(=O)CNC(=O)[C@H](CC(C)C)NC(=O)[C@H](CC(C)C)NC(=O)[C@H](Cc1ccc(O)cc1)NC(=O)CNC(=O)[C@H](C)NC(=O)[C@H](CO)NC(=O)[C@H](CC(N)=O)NC(=O)[C@H](CC(C)C)NC(=O)[C@@H](NC(=O)[C@H](Cc1c[nH]c2ccccc12)NC(=O)CNC)[C@@H](C)O)C(=O)N[C@@H](CCCCN)C(N)=O | 1.26 | 9.4 | – | – | – | 7.29 | – | Active | inactive | Active | Active | 0.8 | 21 | – |

Second part, led by results:

| logD [1] | half-life [2] [h] | pKd (Galanin receptor type 2 [9]) | pKd (Galanin receptor type 3) | Compound | pKi (Galanin receptor type 1) | pKi (Galanin receptor type 2 [3]) | Activity (Mus musculus [4]) | Activity (Mus musculus [5]) | Activity (Mus musculus [6]) | Activity (Mus musculus [7]) | Activity (Mus musculus [8]) | ED50 (Mus musculus [10]) [mg/kg] | TD50 [11] [mg/kg] | ED50 (Mus musculus [12]) [nmol] |
| --- | --- | --- | --- | --- | --- | --- | --- | --- | --- | --- | --- | --- | --- | --- |
| 0.4 | 4.6 | – | – | CNCC(=O)N[C@@H](Cc1c[nH]c2ccccc12)C(=O)N[C@H](C(=O)N[C@@H](CC(C)C)C(=O)N[C@@H](CC(N)=O)C(=O)N[C@@H](CO)C(=O)N[C@@H](C)C(=O)NCC(=O)N[C@@H](Cc1ccc(O)cc1)C(=O)N[C@@H](CC(C)C)C(=O)N[C@@H](CC(C)C)C(=O)NCC(=O)N1CCC[C@H]1C(=O)N[C@@H](CCCCN)C(=O)N[C@@H](CCCCN)C(=O)N[C@@H](CCCCN)C(=O)N[C@@H](CCCCN)C(N)=O)[C@@H](C)O | 9.40 | 7.62 | inactive | inactive | inactive | – | – | – | – | – |
| – | – | 8.70 | 7.82 | CC(C)C[C@H](NC(=O)[C@H](CC(C)C)NC(=O)[C@H](Cc1ccc(O)cc1)NC(=O)CNC(=O)[C@H](C)NC(=O)[C@H](CO)NC(=O)[C@H](CC(N)=O)NC(=O)[C@H](CC(C)C)NC(=O)[C@@H](NC(=O)[C@H](Cc1c[nH]c2ccccc12)NC(=O)CN)[C@@H](C)O)C(=O)NCC(=O)N1CCC[C@H]1C(=O)N1CCC[C@H]1C(=O)N1CCC[C@H]1C(=O)NCC(=O)N[C@@H](Cc1ccccc1)C(=O)N[C@@H](CO)C(=O)N1CCC[C@H]1C(=O)N[C@@H](Cc1ccccc1)C(=O)N[C@@H](CCCN=C(N)N)C(N)=O | – | – | – | – | – | – | – | – | – | – |
| 0.66 | 0.13 | – | – | CC(C)C[C@H](NC(=O)[C@H](CC(C)C)NC(=O)[C@H](Cc1ccc(O)cc1)NC(=O)CNC(=O)[C@H](C)NC(=O)[C@H](CO)NC(=O)[C@H](CC(N)=O)NC(=O)[C@H](CC(C)C)NC(=O)[C@@H](NC(=O)[C@H](Cc1c[nH]c2ccccc12)NC(=O)CN)[C@@H](C)O)C(=O)NCC(=O)N1CCC[C@H]1C(=O)N[C@@H](Cc1cnc[nH]1)C(=O)N[C@@H](C)C(=O)N[C@H](C(N)=O)C(C)C | – | – | inactive | inactive | inactive | inactive | inactive | – | – | 1.7 |
| 1.55 | > 10 | – | – | CCCCCCCCCCCCCCCC(=O)NCCCC[C@H](NC(=O)[C@H](C)NC(=O)[C@H](Cc1cnc[nH]1)NC(=O)[C@@H]1CCCN1C(=O)CNC(=O)[C@H](CC(C)C)NC(=O)[C@H](CC(C)C)NC(=O)[C@H](Cc1ccc(O)cc1)NC(=O)CNC(=O)[C@H](C)NC(=O)[C@H](CO)NC(=O)[C@H](CC(N)=O)NC(=O)[C@H](CC(C)C)NC(=O)[C@@H](NC(=O)[C@H](Cc1c[nH]c2ccccc12)NC(=O)CNC)[C@@H](C)O)C(N)=O | – | 6.80 | inactive | inactive | inactive | inactive | inactive | – | – | – |

Source: ChEMBL document CHEMBL1151742, “Design, synthesis, and characterization of high-affinity, systemically-active galanin analogues with potent anticonvulsant activities” (J Med Chem, 2008)
